Tests used:
[1] = molecular target: Cholinesterase (Equus caballus, UniProt P81908); test: Inhibition of equine serum BuChE by Ellman's method
Summary of the method: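 Modified Ellman assay with equine serum BuChE (enzyme stock 2.0 units/mL), run the same way as the AChE assay. Phosphate buffer pH 8.0 with DTNB (0.01 M stock). Inhibitor incubated 15 min with enzyme, buffer and DTNB before substrate was added. Absorbance rise at 412 nm read over 1 min at 37 °C. IC50 given as mean ± SEM of three experiments.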

[2] = molecular target: T1, Acetylcholinesterase (Electrophorus electricus, UniProt O42275); test: Inhibition of electric eel AChE by LB plot
[3] = Selectivity ratio of IC50 for equine serum BuChE to IC50 for electric eel AChE
Summary of the method: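 Modified Ellman assays with electric eel AChE and equine serum BuChE (enzyme stocks 2.0 units/mL). AChE substrate was acetylthiocholine chloride (0.01 M stock), in phosphate buffer pH 8.0 with DTNB (0.01 M stock), after 15 min inhibitor preincubation. A412 read over 1 min at 37 °C. IC50s are means ± SEM of three experiments; ratio = IC50(BuChE)/IC50(AChE).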

[4] = molecular target: T1, Acetylcholinesterase; test: Inhibition of electric eel AChE by Ellman's method

Cholinesterase, sequence (P81908 whole entry): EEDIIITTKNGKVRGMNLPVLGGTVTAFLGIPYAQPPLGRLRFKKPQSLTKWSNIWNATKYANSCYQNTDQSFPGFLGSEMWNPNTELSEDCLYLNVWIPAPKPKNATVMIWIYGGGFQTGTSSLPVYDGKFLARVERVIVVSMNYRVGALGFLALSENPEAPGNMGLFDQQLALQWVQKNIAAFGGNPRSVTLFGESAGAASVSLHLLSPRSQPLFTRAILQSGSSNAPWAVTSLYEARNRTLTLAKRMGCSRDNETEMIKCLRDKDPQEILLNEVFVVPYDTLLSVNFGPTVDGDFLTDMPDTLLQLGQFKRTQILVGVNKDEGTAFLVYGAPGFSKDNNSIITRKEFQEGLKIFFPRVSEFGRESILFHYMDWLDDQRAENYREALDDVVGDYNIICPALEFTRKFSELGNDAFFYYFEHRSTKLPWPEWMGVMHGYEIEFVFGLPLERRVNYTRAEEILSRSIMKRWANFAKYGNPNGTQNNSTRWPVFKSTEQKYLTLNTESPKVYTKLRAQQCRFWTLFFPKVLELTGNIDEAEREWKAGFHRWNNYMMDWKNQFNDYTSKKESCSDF
T1 sequence (O42275 whole entry): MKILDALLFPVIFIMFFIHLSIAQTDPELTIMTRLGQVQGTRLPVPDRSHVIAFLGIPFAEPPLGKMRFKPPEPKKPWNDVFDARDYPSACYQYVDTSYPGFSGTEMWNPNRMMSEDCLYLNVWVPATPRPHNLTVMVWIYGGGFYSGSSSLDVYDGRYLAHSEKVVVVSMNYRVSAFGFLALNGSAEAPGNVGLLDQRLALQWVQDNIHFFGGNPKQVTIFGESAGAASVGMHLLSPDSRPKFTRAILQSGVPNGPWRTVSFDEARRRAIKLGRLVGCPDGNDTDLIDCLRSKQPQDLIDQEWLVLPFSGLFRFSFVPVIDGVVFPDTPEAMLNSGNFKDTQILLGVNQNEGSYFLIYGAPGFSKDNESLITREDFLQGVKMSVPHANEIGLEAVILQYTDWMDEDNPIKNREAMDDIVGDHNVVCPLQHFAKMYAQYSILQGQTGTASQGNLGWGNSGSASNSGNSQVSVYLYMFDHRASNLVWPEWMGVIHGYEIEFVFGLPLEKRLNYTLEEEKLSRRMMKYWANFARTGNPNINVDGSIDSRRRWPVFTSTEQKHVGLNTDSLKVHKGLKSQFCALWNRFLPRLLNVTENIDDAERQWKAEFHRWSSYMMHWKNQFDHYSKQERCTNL

Compound | IC50 [1] [µM] | Ki [2] [µM] | Ratio IC50 [3] | IC50 [4] [µM]
O=C1c2ccccc2-c2cccc3ccnc1c23 | 4.01 | 14.6 | 0.4 | 10.6
C[N+]1(CCCNC(=O)c2cnc3c4c(cccc24)-c2ccccc2C3=O)CCOCC1 | 4.75 | – | 4 | 1.05
CC[N+](C)(CC)CCNC(=O)c1cnc2c3c(cccc13)-c1ccccc1C2=O | 8.14 | – | 5 | 1.71
CC[N+](C)(CC)CCCNC(=O)c1cnc2c3c(cccc13)-c1ccccc1C2=O | 9.72 | – | 15 | 0.65
C[N+](C)(C)CCC(=O)Nc1ccc2c(c1)C(=O)c1cccc3ccnc-2c13 | 2.82 | – | 590 | –
O=C(NCCO)c1cnc2c3c(cccc13)-c1ccccc1C2=O | 68.7 | – | 4 | 18
C[N+]1(CCCNC(=O)c2cnc3c4c(cccc24)-c2ccccc2C3=O)CCCCC1 | 6.24 | 0.11 | 57 | 0.11
O=C(NCCCO)c1cnc2c3c(cccc13)-c1ccccc1C2=O | 53.3 | – | 4 | 12.2
C[N+](C)(C)CCNC(=O)c1cnc2c3c(cccc13)-c1ccccc1C2=O | 5.03 | – | 1 | 3.32
CC[N+](C)(CC)CCC(=O)Nc1ccc2c(c1)C(=O)c1cccc3ccnc-2c13 | 5.19 | – | 1980 | 0.00262
C[N+](C)(C)CCCNC(=O)c1cnc2c3c(cccc13)-c1ccccc1C2=O | 2.71 | – | 1 | 3.16
C[N+]1(CCNC(=O)c2cnc3c4c(cccc24)-c2ccccc2C3=O)CCCCC1 | 6.76 | – | 16 | 0.35
Nc1ccc2c(c1)C(=O)c1cccc3ccnc-2c13 | > 100 | 3.86 | – | –
C[N+]1(CCNC(=O)c2cnc3c4c(cccc24)-c2ccccc2C3=O)CCOCC1 | 11.7 | – | 9 | 1.24
C[N+]1(CCC(=O)Nc2ccc3c(c2)C(=O)c2cccc4ccnc-3c24)CCCCC1 | 0.6 | 0.00031 | 1250 | 0.00048

From ChEMBL document CHEMBL1158399, “Synthesis, biological evaluation and molecular modeling of oxoisoaporphine and oxoaporphine derivatives as new dual inhibitors of acetylcholinesterase/butyrylcholinesterase” (Eur J Med Chem, 2009)
